The source made the active and inactive calls. The rule behind the calls is not given here.
How the values were obtained:
[1] = system: Simian immunodeficiency virus; experiment: Antiviral activity against SIV in human CEM cells assessed as inhibition of virus-induced cytopathogenicity; assay type: functional, organism-based, CCRF-CEM; conditions: Simian immunodeficiency virus, CCRF-CEM; read-out: EC50
How it was run: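 SIV syncytium assay in CEM174 cells (2 × 10⁵ cells/ml) infected with 100 TCID₅₀ SIV per well alongside serial compound dilutions. Cultures were kept 5 days at 37 °C in humidified 5% CO₂, then giant-cell formation was scored microscopically. EC₅₀ is the concentration protecting cells from SIV cytopathogenicity by 50%.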

[2] = Cytotoxicity against human CEM cells; assay type: cell-based; conditions: CEM cells (CCRF-CEM), read-out: TC50 (the source's name)
[3] = Therapeutic index, TC50 for human CEM cells to EC50 for SIV; assay type: cell-based, CCRF-CEM
[4] = molecular target: Structural capsid protein (Human immunodeficiency virus 1) (UniProt Q76129); experiment: Binding affinity to HIV1 capsid assessed as assembly rate per minute by ultraviolet spectrophotometry assay
Sequence of Structural capsid protein (Human immunodeficiency virus 1) (Q76129 as listed by the source): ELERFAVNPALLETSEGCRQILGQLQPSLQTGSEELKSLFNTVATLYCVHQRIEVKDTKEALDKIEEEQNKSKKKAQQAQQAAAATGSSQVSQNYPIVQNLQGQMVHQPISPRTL
How it was run: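 Turbidity was read at 350 nm every 10 s after a short equilibration delay. Assembly rate (mOD/min) was taken from the initial slope of absorbance versus time.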

[5] = molecular target: T1, Peptidyl-prolyl cis-trans isomerase A (Homo sapiens, UniProt P62937); experiment: Binding affinity to human cyclophilin A by intrinsic tryptophan fluorescence titration assay
T1 sequence (P62937 whole entry): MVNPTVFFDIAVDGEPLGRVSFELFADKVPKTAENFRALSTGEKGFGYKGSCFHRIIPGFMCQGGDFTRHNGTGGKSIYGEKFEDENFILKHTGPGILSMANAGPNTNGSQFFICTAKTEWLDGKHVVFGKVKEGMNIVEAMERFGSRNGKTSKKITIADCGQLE
How it was run: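 CypA intrinsic tryptophan fluorescence titration in 20 mM Tris–HCl, 100 mM NaCl, pH 7.4, at 25 °C, with compounds from 10 mM DMSO stocks. Excitation was 280 nm and emission was read at 340 nm. Kd was obtained by fitting intensity against final compound concentration to F₀/F = 1 + Ka·C.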

[6] = molecular target: T1, Peptidyl-prolyl cis-trans isomerase A; experiment: Inhibition of human cyclophilin A at 6 degC
How it was run: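 PPIase assay at 6 °C in 50 mM HEPES, 100 mM NaCl, using Suc-AAPF-pNA substrate (3 mM stock in THF with 480 mM LiCl). A390 was recorded for 20 s after about a 6 s mixing delay. Cis–trans rate constants came from nonlinear least-squares fits to an integrated first-order equation, and IC₅₀ was calculated from these.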

[7] = molecular target: Protease (Human immunodeficiency virus 1) (UniProt Q9YQ12); experiment: Inhibition of HIV1 protease
Sequence of Protease (Human immunodeficiency virus 1) (Q9YQ12 as listed by the source): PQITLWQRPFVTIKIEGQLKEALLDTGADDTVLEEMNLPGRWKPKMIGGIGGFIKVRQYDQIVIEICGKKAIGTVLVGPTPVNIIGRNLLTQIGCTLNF
How it was run: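 HIV-1 protease was preincubated with inhibitor (DMSO) for 20 min at room temperature in 0.1 M MES, 0.2 M NaCl, 5 mM EDTA, pH 5.5. The reaction was started with substrate Lys-Ala-Arg-Val-Leu-Phe(NO₂)-Glu-Ala-Met, and hydrolysis was followed as the A280 decrease over 40 min. Inhibition ratio was taken from Ai/A₀, with and without inhibitor.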

[8] = molecular target: Human immunodeficiency virus type 1 integrase (Human immunodeficiency virus 1) (UniProt Q7ZJM1); experiment: Inhibition of HIV1 integrase at 20 uM; parameters: scale not given: the % may be the effect or the level left
Sequence of Human immunodeficiency virus type 1 integrase (Human immunodeficiency virus 1) (Q7ZJM1 as listed by the source): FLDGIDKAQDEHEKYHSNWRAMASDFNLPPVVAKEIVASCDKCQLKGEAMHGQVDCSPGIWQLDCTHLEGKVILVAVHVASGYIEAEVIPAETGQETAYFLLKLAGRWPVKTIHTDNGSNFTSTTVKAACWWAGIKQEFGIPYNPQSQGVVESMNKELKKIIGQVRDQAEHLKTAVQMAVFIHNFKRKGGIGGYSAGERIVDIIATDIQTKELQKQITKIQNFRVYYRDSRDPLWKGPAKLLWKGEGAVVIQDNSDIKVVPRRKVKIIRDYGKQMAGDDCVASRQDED
How it was run: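 Recombinant HIV-1 integrase (E. coli) was preincubated with compound for 30 min. It was then incubated for 30 min at 37 °C on plate-immobilized donor duplex in Tris–HCl pH 7.8, 25 mM NaCl, 7.5 mM MgCl₂, 5 mM β-mercaptoethanol and BSA. Biotinylated target duplex was added for 1 h at 37 °C. Integration products were detected by pNPP phosphatase read-out at A405, and inhibition was taken as the decrease in final absorbance.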

Structure (SMILES) | EC50 [1] [µM] | CC50 [2] [µM] | selectivity ratio [3] | Activity (milli optical density/minute) [4] | Kd ([5]; read-out: Kd) [µM] | IC50 [6] [µM] | Activity [7] | Activity [8] [%] | Activity [4] | Kd [5]
COc1ccc(NS(=O)(=O)c2ccc(NC(=S)Nc3ccc(Cl)cc3)cc2)cc1 | 4.1 | 77.5 | 19 | 26.3 | 60.8 |  |  |  |  | 
Cc1ccc(NC(=S)Nc2ccc(C)c([N+](=O)[O-])c2)cc1Cl | 3.1 | 38.8 | 12 | 60 | 88.9 | 0.46 | inactive | < 20 |  | 
Cc1cc(NS(=O)(=O)c2ccc(NC(=S)Nc3cccc(Br)c3)cc2)no1 | 0.9 | 58.7 | 66 | 31.2 | 88.6 | 0.45 |  |  |  | 
CCN(CC)c1nc(C)cc(NCCNC(=S)Nc2cccc(Br)c2)n1 | 5.5 | 8.43 | 2 |  | 200 |  |  |  | inactive | 
Cc1cc(NS(=O)(=O)c2ccc(NC(=S)Nc3ccccc3C)cc2)no1 | 6.2 | 48.4 | 8 | 64.8 | 116 | 0.6 |  |  |  | 
COc1ccc(NC(=S)Nc2ccc3ccccc3c2)cc1 | 2.3 | 16.1 | 7 | 66.7 | 124 |  | inactive | < 20 |  | 
Cc1cccc(NC(=S)Nc2ccc3c(c2)C(=O)OC3)c1 | 11.6 | 16 | 1 | 64.6 | 141 |  | inactive | < 20 |  | 
CCN(CC)c1nc(C)c([N+](=O)[O-])c(NCCNC(=S)Nc2ccc(C)c(Cl)c2)n1 | 6.3 | 44.2 | 7 | 91 | 73.3 | 0.74 |  |  |  | 
Cc1cc(NS(=O)(=O)c2ccc(NC(=S)Nc3cccc(F)c3)cc2)no1 | 11.6 | 88 | 8 | 76.2 | 128 | 0.38 |  |  |  | 
O=C1OCc2ccc(NC(=S)Nc3ccc(F)cc3)cc21 | 15.8 | 83.7 | 5 | 55.7 | 227 |  | inactive | < 20 |  | 
O=C1OCc2ccc(NC(=S)Nc3cccc(F)c3)cc21 | 6.3 | 60.2 | 10 | 78.6 | 140 |  | inactive | < 20 |  | 
Cc1ccc(NC(=S)Nc2ccc3c(c2)C(=O)OC3)cc1Cl | 4.6 | 18.7 | 4 | 19.6 | 96.6 | 0.59 | inactive | < 20 |  | 
O=C1OCc2ccc(NC(=S)Nc3cc(Cl)c(Cl)cc3Cl)cc21 | 3 | 24.4 | 8 | 67.8 | 147 |  | inactive | < 20 |  | 
Cc1cc(NS(=O)(=O)c2ccc(NC(=S)Nc3ccc(F)cc3)cc2)no1 | 6.9 | 75.4 | 11 | 73.8 | 110 | 0.35 |  |  |  | 
Cc1ccc(NC(=S)Nc2ccc(S(=O)(=O)Nc3nccs3)cc2)cc1Cl | 10.8 | 37 | 3 | 27.4 | 51.6 | 0.16 |  |  |  | 
COc1ccc(NC(=S)Nc2ccc(S(=O)(=O)Nc3cc(C)on3)cc2)cc1 | 1.5 | 41.9 | 27 | 40 | 101 |  | inactive | < 20 |  | 
Cc1ccccc1NC(=S)Nc1ccc2c(c1)C(=O)OC2 | 2.8 | 46.9 | 17 | 65.7 |  |  | inactive | < 20 |  | Not Active
O=C1OCc2ccc(NC(=S)Nc3cccc(Br)c3)cc21 | 4.6 | 30.8 | 7 | 69.6 | 125 |  | inactive | < 20 |  | 
COc1ccc(NC(=S)Nc2ccc3c(c2)C(=O)OC3)cc1 | 4.7 | 91.9 | 20 | 59.1 | 172 |  | inactive | < 20 |  | 
O=C1OCc2ccc(NC(=S)Nc3cc(F)cc(F)c3)cc21 | 6.1 | 69.1 | 11 | 63.6 | 513 |  | inactive | < 20 |  | 
Cc1ccc(NC(=S)Nc2ccc(S(=O)(=O)Nc3nccs3)cc2)cc1 | 2.2 | 20.9 | 9 | 59 | 76.9 | 0.45 |  |  |  | 
Cc1ccc(NC(=S)Nc2ccc(S(=O)(=O)Nc3cc(C)on3)cc2)cc1 | 9.6 | 41.4 | 4 | 45.9 | 119 |  |  |  |  | 
O=C1OCc2ccc(NC(=S)Nc3ccc(Cl)cc3)cc21 | 6.2 | 83.9 | 14 | 49.6 | 222 |  | inactive | < 20 |  | 
CCN(CC)c1nc(C)c([N+](=O)[O-])c(NCCNC(=S)Nc2cccc(Br)c2)n1 | 7.4 | 26.2 | 4 | 88.1 | 79.3 | 0.81 |  |  |  | 
Cc1cc(NS(=O)(=O)c2ccc(NC(=S)Nc3ccccc3)cc2)no1 | 7.5 | 49.7 | 7 | 39.2 | 88.1 | 0.58 |  |  |  | 
